Bioassay records from PubChem BioAssay.
Most compounds without a hit are left out; they make up all but 3.7% or so of the library.
KCNK9 block: blocks the human KCNK9 two-pore domain potassium channel. 310,000 tested, 1.2% active. HEK293 KCNK9, FluxOR thallium flux fluorescence; hits give low values. Q9NPC2. B-score at 10 µM;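 active = ratio B-score over 3 SD below the library mean, with starting fluorescence within 5 SD of its mean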;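 note: negative B-score means less thallium flux so channel inhibition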
Target sequence (Q9NPC2 whole entry, looked up, the tested form may be a part): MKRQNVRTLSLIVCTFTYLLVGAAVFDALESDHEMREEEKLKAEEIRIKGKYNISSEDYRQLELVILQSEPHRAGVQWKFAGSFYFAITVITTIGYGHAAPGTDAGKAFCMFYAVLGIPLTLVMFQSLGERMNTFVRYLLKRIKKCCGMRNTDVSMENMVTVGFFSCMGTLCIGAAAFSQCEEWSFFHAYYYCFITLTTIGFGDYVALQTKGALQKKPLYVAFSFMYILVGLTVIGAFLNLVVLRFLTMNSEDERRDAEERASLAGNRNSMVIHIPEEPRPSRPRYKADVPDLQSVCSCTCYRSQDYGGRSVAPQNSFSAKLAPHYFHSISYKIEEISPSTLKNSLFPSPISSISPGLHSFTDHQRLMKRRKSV
KCNK3 block: human KCNK3 channel inhibition, primary screen | AID 602410 | 340,000 tested, 0.84% active | O14649 | CHO-KCNK3 thallium flux, FluxOR fluorescence; hits give low values | B-score at 10 µM;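 active = B-score under library mean minus 4 SD, starting fluorescence ratio at most library mean plus 5 SD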;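 note: more negative B-score means stronger inhibition of thallium flux through KCNK3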
Target sequence (O14649 whole entry, looked up): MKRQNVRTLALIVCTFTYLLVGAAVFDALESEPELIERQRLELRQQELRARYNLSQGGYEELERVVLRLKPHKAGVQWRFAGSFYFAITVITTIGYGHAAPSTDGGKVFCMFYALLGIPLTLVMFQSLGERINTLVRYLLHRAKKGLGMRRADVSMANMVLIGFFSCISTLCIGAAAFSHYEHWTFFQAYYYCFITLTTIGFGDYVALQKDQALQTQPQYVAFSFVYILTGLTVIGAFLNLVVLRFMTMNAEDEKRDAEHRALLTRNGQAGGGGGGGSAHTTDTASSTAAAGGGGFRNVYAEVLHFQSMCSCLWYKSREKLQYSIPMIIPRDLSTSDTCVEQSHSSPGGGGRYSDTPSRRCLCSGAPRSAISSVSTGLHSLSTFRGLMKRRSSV
KCNQ1 pot: potentiators or activators of human KCNQ1 potassium channel; P51787; 310,000 tested, 0.35% active; B-score at 10 µM; CHO-K1 KCNQ1, thallium flux FluxOR fluorescence; hits give high values;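 active = fluorescence ratio B-score, a plate-corrected score, at least three library SD, with initial intensity B-score within 5 SD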
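Material: CHO-K1 cells stably expressing KCNQ1. Medium: assay buffer for compound exposure, DMSO matched across wells. Reagent: K+/Tl+ depolarizing stimulus. Compound dosing: single-concentration screen. Times: 37 °C overnight plating, 90-min dark dye load, 20-min compound pretreatment. Technique: FluxOR Tl+ flux fluorescence.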
hERG protect: shields human hERG channel from block by proarrhythmic agents; activation (rescue from dofetilide block), less the hit threshold, % at 10 µM; CHO-hERG, FluxOR thallium flux, dofetilide IC70 present; Q12809; AID 1511; 310,000 tested, 0.51% active;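 active = activation above the mean of controls blocked by dofetilide plus 5 SD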;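 note: thallium influx through hERG after potassium depolarization seen as dye fluorescence rise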
Kir21 block: blocks the mouse Kir2.1 inward-rectifier potassium channel. P35561. HEK293-Kir2.1, FluxOR thallium flux fluorescence; hits give low values. B-score at 10 µM. 310,000 tested, 0.85% active. AID 1672;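 active = fluorescence ratio B-score at or below minus 3 SD of library scores, with starting-brightness B-score within 2 SD, cut at about -4.2 in these data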;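 note: channel flux triggered by added potassium and thallium sulfate stimulus; B-score of peak minus minimum fluorescence over baseline after thallium stimulus; more negative B-score means stronger Kir2.1 block with less thallium influx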
KCNQ1 inh: blocks the human KCNQ1 potassium channel. P51787. CHO-K1 KCNQ1, FluxOR thallium flux fluorescence; hits give high values. B-score at 10 µM. 310,000 tested, 1.3% active;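 active = compounds whose thallium flux B-score, printed positive for inhibition, exceeds three library SD while starting fluorescence stays within three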;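 note: channel opened by potassium depolarization with thallium stimulus after 20 min compound exposure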
KCNQ1 block val: reconfirmed blocker of the human KCNQ1 potassium channel | 1,600 tested, 93% active | KCNQ1 cell line, FluxOR thallium flux fluorescence | shares compounds with KCNQ1 inh | inhibition, % at 10 µM;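 active = primary screen active, with duplicate mean exceeding buffer control mean plus 3 SD of buffer wells, cut at about 28% in these data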;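 note: 0% = buffer control ratio and 100% = XE991 inhibitor control ratio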
CHO Tl flux: activity in parental CHO cells lacking KCNQ1; shares compounds with KCNQ1 inh; fluorescence ratio (Tl flux) at 10 µM; parental CHO-K1, FluxOR thallium flux fluorescence ratio; hits give low values; zero means no signal rise above baseline; 1,600 tested, 21% active;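 active = mean of duplicate thallium-flux fluorescence ratios in parental host cells more than 5 SD below the buffer control mean, cut at about 0.38 in these data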;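 note: ratio is peak minus minimum fluorescence divided by baseline fluorescence; actives read low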
KCNQ1 APC inh: blocks human KCNQ1 current in automated patch clamp | shares compounds with KCNQ1 inh | KCNQ1-CHO cells | calls only at 10 µM | 490 tested, 20% active;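 active = KCNQ1 current drop exceeding 3 SD of negative control wells, seen in both duplicate runs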;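 note: steady state current during a 2 s step from -80 to +40 mV; negative values mean current inhibition and positive values mean potentiation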
KCNQ2 spec: rat KCNQ2 inhibition in KCNQ1 inhibitor specificity screen | 1,600 tested, 71% active | KCNQ2 cells, FluxOR thallium flux fluorescence | inhibition, % at 10 µM | shares compounds with KCNQ1 inh;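 active = mean percent inhibition of the KCNQ2 thallium signal more than 5 SD above the buffer-only control wells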;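 note: KCNQ2 expressed in CHO cells; 0% = buffer control wells and 100% = XE-991 inhibitor control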
KCNQ1-KCNE1 inh: KCNQ1 inhibitor that also blocks human KCNQ1/KCNE1 channel; shares compounds with KCNQ1 inh; KCNQ1/KCNE1 cells, FluxOR thallium flux fluorescence; inhibition, % at 10 µM; 1,600 tested, 77% active; AID 652147;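 active = mean percent inhibition of duplicate wells above the buffer-only control mean plus 3 SD of those controls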;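 note: 0% = buffer only wells and 100% = XE-991 inhibitor control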
Starred values were filed as active, the others as inactive; i = inactive; x = not tested or not shown; + = active, no number.

SMILES | KCNK9 block | KCNK3 block | KCNQ1 pot | hERG protect | Kir21 block | KCNQ1 inh | KCNQ1 block val | CHO Tl flux | KCNQ2 spec | KCNQ1-KCNE1 inh | others
Cc1ccc(S(=O)(=O)Nc2ccccc2CNc2ccccn2)cc1 | i | i | i | -17 | -4.2 | i | x | x | x | x
CCC(C(=O)OCC(=O)Nc1cc(Cl)cc(Cl)c1)c1ccccc1 (stereo not given) | i | i | i | -3 | 0.03 | 11* | 114* | 0.34* | 114%* | 52%*
Fc1ccc(-n2nnc(-c3cccnc3)n2)cc1 | i | i | i | -1 | 0.93 | i | x | x | x | x
O=C(c1ccc(F)cc1)C1CCN(S(=O)(=O)c2ccccc2)CC1 | i | i | i | -14 | 2.6 | i | x | x | x | x
O=C(NC1CCSc2ccccc21)c1cccc(Br)c1 (stereo not given) | i | i | i | -6 | -0.14 | 7* | 32* | 0.55 | 83%* | 34%*
Cc1ccc(C2(CCNS(=O)(=O)c3ccc(C)cc3)CCOC(C(C)C)C2)cc1 (stereo not given) | i | i | i | -12 | -0.37 | 8* | 94* | 0.42 | 83%* | 98%* | KCNQ1 APC inh=i
Cc1cc(C)nc(NCCCc2ccccc2)n1 | i | i | i | -3 | -0.4 | i | x | x | x | x
COc1cccc(CN(C)C(=O)c2sccc2-c2ccccc2)c1OC | i | i | i | -9 | -3.6 | i | x | x | x | x
Cc1ccccc1OCCCCc1c(C)n[nH]c1C | i | i | i | -12 | -1.9 | 7* | 109* | 0.44 | 97%* | 80%* | KCNQ1 APC inh=i
CCOC(=O)C1CCN(S(=O)(=O)c2ccc(C)cc2)CC1 | i | i | i | -4 | -0.05 | i | x | x | x | x
Cc1nc(N2CCC(C)CC2)c2c(C)c(C(=O)Nc3ccc(C)c(F)c3)sc2n1 | i | i | i | -28 | 1.1 | 7* | 114* | 0.42 | 140%* | 64%* | KCNQ1 APC inh=i
CC(C)(C)c1cc(NCc2ccccn2)n2ncc(-c3ccccc3)c2n1 | i | i | i | -13 | 0 | 7* | 72* | 0.45 | i | 61%*
CC(C(=O)Nc1cc(Cl)cc(Cl)c1)N1CCCC1 (stereo not given) | i | i | i | -9 | 0.18 | i | x | x | x | x
COc1ccc(N(CC(=O)NCc2ccc(Cl)cc2)S(=O)(=O)c2c(C)n[nH]c2C)cc1 | i | i | i | -22 | -0.03 | 7* | 58* | 0.49 | 75%* | 60%*
O=C(COC(=O)c1ccccc1Cc1ccccc1)Nc1ccc(SC(F)F)cc1 | i | i | i | -8 | 0.76 | 7* | 86* | 0.41 | 128%* | 101%*
FC(F)(F)c1cc(-c2ccco2)nc(N2CCN(Cc3ccccc3)CC2)n1 | i | i | i | -10 | 0.76 | 8* | 82* | 0.42 | 75%* | 106%*
Cc1ccc(C(=O)NC(=S)N2CCN(c3ccccc3F)CC2)cc1 | i | i | i | -9 | -0.12 | i | x | x | x | x
Cc1ccccc1NC(=O)Nc1ccc(C(F)(F)F)cc1 | i | i | i | -5 | 0.56 | 6* | 134* | 0.55 | 101%* | i | KCNQ1 APC inh=i
Cc1csc(NC(=O)c2sc3nc(-c4cccs4)ccc3c2N)n1 | i | x | i | -9 | -0.51 | 16* | 124* | 0.24* | i | i
CCSc1nc2sc3c(c2c(=O)[nH]1)CC(C)(CC)OC3 (stereo not given) | i | i | i | -6 | -0.28 | i | x | x | x | x
COc1cccc(CN2CCN(C(=O)c3cccc4ccccc34)CC2)c1 | i | i | i | -7 | -0.4 | i | x | x | x | x
O=C1N(Cc2cccc(Cl)c2)C[C@@H]2C[C@@H](c3cccn3-c3ccccn3)N3CCC[C@@]123 | i | i | i | -11 | -3.4 | 6* | 65* | 0.5 | 63%* | 46%*
CC1=C(C(=O)N2CCCC(CCC(=O)NCc3ccccc3F)C2)OCCO1 (stereo not given) | i | i | i | -7 | -0.01 | i | x | x | x | x
CSCCC(NS(=O)(=O)c1ccc(C)cc1C)C(=O)Nc1cccnc1 (stereo not given) | x | i | x | x | x | x | x | x | x | x
CCn1c(=O)c(CCC(=O)N2CCN(c3ccccn3)CC2)c(C)c2c(C)nn(-c3ccccc3)c21 | i | i | i | -10 | 0 | 7* | 48* | 0.44 | 93%* | 80%*
SMILES | KCNK9 block | KCNK3 block | KCNQ1 pot | hERG protect | Kir21 block | KCNQ1 inh | KCNQ1 block val | CHO Tl flux | KCNQ2 spec | KCNQ1-KCNE1 inh | others
CCn1c(=S)sc2c(=O)[nH]c(SCC(=O)Nc3cc(OC)ccc3OC)nc21 | i | i | i | -18 | 2 | 10* | 66* | 0.45 | i | 89%*
Cc1cccc(NC(=O)c2cc(-c3ccc(C)s3)nc3ccccc23)n1 | -7.2* | i | i | -11 | 0.18 | 6* | 92* | 0.43 | 98%* | 149%* | KCNQ1 APC inh=i
CC1CCc2nc3ccccc3c(C(=O)OCC(=O)N3CCc4ccccc43)c2C1 (stereo not given) | i | i | i | -3 | 0 | i | x | x | x | x
C=CCNc1nc2ccccc2nc1NS(=O)(=O)c1ccc(Br)cc1 | i | i | i | -3 | 0.73 | 7* | 70* | 0.51 | 59%* | i
COc1ccc(N=C2SC(CC(=O)Nc3cccc(Cl)c3)C(=O)N2Cc2ccco2)cc1 (stereo not given) | i | i | i | -10 | 0.61 | 12* | 92* | 0.43 | 93%* | 136%* | KCNQ1 APC inh=i
N#CCCN(C1CCCCC1)S(=O)(=O)c1cccc2nsnc12 | i | i | i | -9 | -1.6 | i | x | x | x | x
O=C(NCc1ccccc1)NC(O)C(Cl)(Cl)Cl (stereo not given) | i | i | i | -5 | 0.34 | i | x | x | x | x
Cc1[nH]c(C)c(S(=O)(=O)NCC(C)c2ccccc2)c1C(=O)N1CCCCC1 (stereo not given) | i | i | i | -7 | -2.7 | i | x | x | x | x
CSc1ccc(CN2CCC(N3CC(C)OC(C)C3)CC2)cc1 (stereo not given) | i | i | i | -7 | 0.33 | i | x | x | x | x
O=C(Nc1ccc2c(c1)S(=O)(=O)N=C1CCCCCN12)c1ccccc1Cl | i | i | i | -7 | 0.04 | i | x | x | x | x
COC(=O)[C@H](CC(C)C)NC(=O)Cn1cnc(C(=O)Nc2ccc(C)c(C)c2)n1 | x | i | x | x | x | x | x | x | x | x
Cc1cn(CC(=O)NCCc2ccccn2)c(=O)[nH]c1=O | x | i | x | x | x | x | x | x | x | x
Cc1cccc(NC(=O)CSc2nnc(C3CC3)n2CC2CCCO2)c1C (stereo not given) | i | i | i | -3 | 1.8 | i | x | x | x | x
